Laboratory results published in ChEMBL document CHEMBL1133770, “Synthesis and antitumor activity of new benzoheterocyclic derivatives of distamycin A” (J Med Chem, 2000).
Where “and” joins values, the source holds several entries; their conditions need not be identical. Identical values can stand only once.

Assays:
L1210 [1] = experiment: In vivo optimal nontoxic dose against murine L1210 leukemia cells after i.v. administration day 1 after tumor i.v. inoculation.
L1210 [2] = experiment: In vitro antitumor activity evaluated against L1210 murine leukemia cell line; format: functional, cell-based; conditions: Mus musculus
Outline: (§1)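 L1210 murine leukemia cells and their doxorubicin-resistant and tallimustine-resistant sublines were grown as stationary suspension in RPMI 1640 with 10% fetal calf serum, 2 mM L-glutamine, β-mercaptoethanol and antibiotics. Compounds were dissolved in DMSO at 1 mg/mL (stock) and diluted in medium. Exponentially growing cells were exposed continuously for 48 h, and survivors were counted electronically. IC50 (cell number reduced to 50% of untreated control) was taken from dose-response curves. Duplicate cultures were used, with vehicle controls.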

L1210 [3] = experiment: In vivo median survival time of treated vs untreated mice x 100 against murine L1210 leukemia cells after iv treatment on day 1 after tumor iv transplant; format: functional, Mus musculus
[4] = Resistance index(RI) = Ratio between IC50 value on resistant cells and sensitive cells; format: functional
Outline: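 L1210/DX (doxorubicin-resistant), L1210/tallimustine-resistant and parental L1210 cells grown as stationary suspension in RPMI 1640 with 10% FCS. Compounds from 1 mg/mL DMSO stock, diluted in medium. Exponentially growing cells exposed continuously for 48 h, with duplicate cultures per concentration and vehicle controls. Survivors counted electronically; IC50 taken from dose-response curves. RI = resistant-line IC50 / parental L1210 IC50.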

L1210 [5] = experiment: Inhibition of growth in L1210 leukemia cells resistant to Tallimustine.; format: functional, cell-based; conditions: Mus musculus
Outline: as §1

L1210 [6] = experiment: Inhibition of growth in L1210 leukemia cells resistant to doxorubicin(DX).; format: functional, cell-based; conditions: Mus musculus
Outline: as §1

Estrogen receptor = Estrogen receptor (Homo sapiens, UniProt Q92731+P03372); experiment: Tested for 50% inhibition of generation of Human estrogen receptor polymerase chain reaction(PCR) products; format: protein assay
L1210 [7] = experiment: Ratio between IC50 value on resistant cells and sensitive cells; format: functional, Mus musculus; set-up: reference not given here
Outline: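 Murine L1210 leukemia cells, parental and doxorubicin- or tallimustine-resistant sublines, were grown in stationary suspension in RPMI 1640 with 10% FCS, 2 mM glutamine, […] and antibiotics. Exponentially growing cells were exposed continuously for 48 h to graded concentrations from a 1 mg/mL DMSO stock, and survivors were counted electronically. IC50 came from dose-response curves, with duplicate cultures and at least two repeats. RI was the IC50 on resistant cells divided by the IC50 on sensitive cells.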

L1210 [8] = experiment: In vivo optimal nontoxic dose against murine L1210 leukemia cells after ip treatment on day 1 after tumor ip transplant; format: functional, Mus musculus
Outline: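 L1210 leukemia cells (10^5/mouse) were implanted ip or iv in female mice, 10 per group. Compounds were made fresh in 10% Tween 80/90% saline and given ip or iv on day 1 after implant, over a dose-response range. […] Toxicity was judged by gross autopsy and weight loss.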

L1210 [9] = experiment: In vivo median survival time of treated vs untreated mice x 100 against murine L1210 leukemia cells after ip treatment on day 1 after tumor iv transplant; format: functional, Mus musculus

| SMILES | Optimal dose (L1210 [1]) | IC50 (L1210 [2]) | T/C (L1210 [3]) | Resistance index [4] | IC50 (L1210 [5]) | IC50 (L1210 [6]) | IC50 (Estrogen receptor) | Resistance index (L1210 [7]) | Optimal dose (L1210 [8]) | T/C (L1210 [9]) |
| --- | --- | --- | --- | --- | --- | --- | --- | --- | --- | --- |
| Cl.Cn1cc(NC(=O)c2cc(NC(=O)c3cc(NC(=O)c4cc5cc(NC(=O)c6ccc(N(CCCl)CCCl)cc6)ccc5n4C)cn3C)cn2C)cc1C(=O)NCCC(=N)N | 25 mg/kg | 61.7 nM | 183% | 6.8 and 19 | 1.2 nM | 0.42 nM | 5 nM | – | – | – |
| Cl.Cn1cc(NC(=O)c2cc(NC(=O)c3cc(NC(=O)/C=C/c4ccc(N(CCCl)CCCl)cc4)cn3C)cn2C)cc1C(=O)NCCC(=N)N | 6.2 mg/kg | – | 267% | – | – | – | – | – | – | – |
| Cn1cc(NC(=O)c2cc(NC(=O)c3cc(NC(=O)c4cc(NC=O)cn4C)cn3C)cn2C)cc1C(=O)NCCC(=N)N | – | – | – | – | 1.2 nM | 0.42 nM | – | – | – | – |
| C=C(Br)C(=O)Nc1ccc2oc(C(=O)Nc3cc(C(=O)Nc4cc(C(=O)Nc5cc(C(=O)NCCC(=N)N)n(C)c5)n(C)c4)n(C)c3)cc2c1.Cl | 0.78 mg/kg | 6.1 nM | 117% | – | 210 nM | 39 nM | – | – | – | – |
| Cn1cc(NC(=O)c2cc(NC(=O)c3cc(NC=O)cn3C)cn2C)cc1C(=O)NCCC(=N)N [STALLIMYCIN] | – | 10100 nM | – | – | 142000 nM | 459000 nM | 20 nM | – | – | – |
| Cl.Cn1cc(NC(=O)c2cc(NC(=O)c3cc(NC(=O)c4nc5cc(NC(=O)c6ccc(N(CCCl)CCCl)cc6)ccc5[nH]4)cn3C)cn2C)cc1C(=O)NCCC(=N)N | – | 1420 nM | – | – | 1.2 nM | 0.42 nM | 5 nM | 6.8 and 19 | – | – |
| Cl.Cn1cc(NC(=O)c2cc(NC(=O)c3cc(NC(=O)c4ccc(N(CCCl)CCCl)cc4)cn3C)cn2C)cc1C(=O)NCCC(=N)N [TALLIMUSTINE CHLORIDE] | 3.1 mg/kg | – | 133% | – | – | – | – | – | 3.1 mg/kg | – |
| Cl.Cn1cc(NC(=O)c2cc(NC(=O)c3cc(NC(=O)c4cc(NC(=O)c5ccc(N(CCCl)CCCl)cc5)cn4C)cn3C)cn2C)cc1C(=O)NCCC(=N)N | 0.4 mg/kg | – | – | – | 1.2 nM | – | – | 19 | – | – |
| Cl.Cn1cc(NC(=O)c2cc(NC(=O)c3cc(NC(=O)c4cc(NC(=O)c5ccc(N(CCCl)CCCl)cc5)nn4C)cn3C)cn2C)cc1C(=O)NCCC(=N)N | – | 34.5 nM | – | – | 10.4 nM | 0.42 nM | – | 326.2 and 302.3 | 3.1 mg/kg | 144% |
| Cl.Cn1cc(NC(=O)c2cc(NC(=O)c3cc(NC(=O)c4cc(N(CCCl)CCCl)cn4C)cn3C)cn2C)cc1C(=O)NCCC(=N)N | 0.39 mg/kg | 0.081 nM | 133% | – | – | – | – | – | 0.39 mg/kg | 188% |
| C=C(Br)C(=O)Nc1cc(C(=O)Nc2cc(C(=O)Nc3cc(C(=O)NCCC(=N)N)n(C)c3)n(C)c2)n(C)c1.Cl | – | – | – | – | 1.2 nM | – | – | 68 and 156 | – | – |
| Cl.Cn1cc(NC(=O)c2cc(NC(=O)c3cc(N(CCCl)CCCl)cn3C)cn2C)cc1C(=O)NCCC(=N)N | 0.78 mg/kg | 3.9 nM | 117% | – | – | – | – | – | 1.6 mg/kg | 138% |
| Cl.Cn1cc(NC(=O)c2cc(NC(=O)c3cc(NC(=O)c4cc5cc(NC(=O)c6ccc(N(CCCl)CCCl)cc6)ccc5[nH]4)cn3C)cn2C)cc1C(=O)NCCC(=N)N | 3.1 mg/kg | 95.3 nM | 163% | – | 0.88 nM | 0.54 nM | 7.5 nM | 5.7 and 9.2 | – | – |
| Cl.Cn1cc(NC(=O)c2cc(NC(=O)c3cc(NC(=O)c4cc5cc(N(CCCl)CCCl)ccc5[nH]4)cn3C)cn2C)cc1C(=O)NCCC(=N)N | 0.39 mg/kg | 8 nM | 174% | – | 1.2 nM | 0.42 nM | 1 nM | 6.8 and 19 | – | – |
| C=C(Br)C(=O)Nc1cc(C(=O)Nc2cc(C(=O)Nc3cc(C(=O)Nc4cc(C(=O)NCCC(=N)N)n(C)c4)n(C)c3)n(C)c2)n(C)c1.Cl | 1.6 mg/kg | – | 200% | – | – | 0.42 nM | – | – | 3.1 mg/kg | 725% |
| C=C(Br)C(=O)Nc1cc(C(=O)Nc2cc(C(=O)Nc3cc(C(=O)Nc4cc(C(=O)NCCC(=N)N)n(C)c4)n(C)c3)n(C)c2)n(C)n1.Cl | – | 13.3 nM | – | – | – | 0.42 nM | – | – | 6.2 mg/kg | 200% |
| Cl.Cn1cc(NC(=O)c2cc(NC(=O)c3cc(NC(=O)c4cc5cc(N(CCCl)CCCl)ccc5n4C)cn3C)cn2C)cc1C(=O)NCCC(=N)N | 1.6 mg/kg | 14.7 nM | 457% | – | 1.2 nM | 0.42 nM | 1 nM | 6.8 and 19 | – | – |
| Cl.Cn1cc(NC(=O)c2cc(NC(=O)c3cc(NC(=O)c4nc(NC(=O)c5ccc(N(CCCl)CCCl)cc5)cn4C)cn3C)cn2C)cc1C(=O)NCCC(=N)N | – | 2370 nM | – | – | 5 nM | 0.42 nM | – | 2 and 2.1 | – | 125% |
| Cl.Cn1cc(NC(=O)c2cc(NC(=O)c3cc(NC(=O)c4cc5cc(NC(=O)c6ccc(N(CCCl)CCCl)cc6)ccc5o4)cn3C)cn2C)cc1C(=O)NCCC(=N)N | 6.2 mg/kg | 43.5 nM | 150% | – | 1.2 nM | 0.42 nM | – | 6.8 and 19 | – | – |
| Cl.Cn1cc(NC(=O)c2cc(NC(=O)c3cc(NC(=O)c4cc5cc(N(CCCl)CCCl)ccc5o4)cn3C)cn2C)cc1C(=O)NCCC(=N)N | 0.39 mg/kg | 3.7 nM | 200% | – | 1.2 nM | 0.42 nM | 3 nM | 6.8 and 19 | – | – |
| C=C(Br)C(=O)Nc1ccc2c(c1)cc(C(=O)Nc1cc(C(=O)Nc3cc(C(=O)NCCC(=N)N)n(C)c3)n(C)c1)n2C.Cl | 3.1 mg/kg | 15.3 nM | 133% | – | 150 nM | 41 nM | – | – | – | – |
| C=C(Br)C(=O)Nc1ccc2c(c1)cc(C(=O)Nc1cc(C(=O)Nc3cc(C(=O)Nc4cc(C(=O)NCCC(=N)N)n(C)c4)n(C)c3)n(C)c1)n2C.Cl | 6.2 mg/kg | 2.4 nM | 192% | – | 150 nM | 43 nM | – | – | – | – |
| C=C(Br)C(=O)Nc1cn(C)c(C(=O)Nc2cc(C(=O)Nc3cc(C(=O)Nc4cc(C(=O)NCCC(=N)N)n(C)c4)n(C)c3)n(C)c2)n1.Cl | – | 46.9 nM | – | – | 1.2 nM | 0.42 nM | – | 15.5 and 13.9 | 6.2 mg/kg | 163% |
| C=C(Br)C(=O)Nc1ccc2[nH]c(C(=O)Nc3cc(C(=O)Nc4cc(C(=O)Nc5cc(C(=O)NCCC(=N)N)n(C)c5)n(C)c4)n(C)c3)cc2c1.Cl | 12.5 mg/kg | 4.1 nM | 213% | – | 140 nM | 36 nM | – | – | – | – |
